High-throughput results (PubChem)
procasp7 counter = procaspase-7 activators, primary screen, counter-screen for procaspase-3 activator project, biochemical, absorbance, HTS, human. Caspase-7 (Homo sapiens), P55210. recombinant procaspase-7, Ac-DEVD-pNA absorbance 405 nm; D23A/D198A/D206A triple mutant, cannot self-cleave; scale: DMSO 0, 5 µM enzyme 100. activation, % at 8.5 µM. hit rate 0.093% among 330,000. AID 463210, 2010;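 active = percent activation above the screen-wide mean plus 3 SD, cut at about 25% in these data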
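Material: Procaspase-7 triple mutant (PC-7 D3A) | Quantity: 2 µM procaspase-7 mutant as dispensed | Reagent: DEVD-pNA substrate | Times: 1 h preincubation, 2 h reaction | Technique: 405 nm absorbance of p-nitroaniline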
procasp3 activ = activators of human procaspase-3 D3A mutant, primary screen, biochemical, absorbance, PC-3 D3A mutant, single concentration; Caspase-3 (Homo sapiens), P42574; hit rate 0.11% among 330,000; activation, % at 8.5 µM; recombinant procaspase-3 D3A, Ac-DEVD-pNA absorbance 405 nm;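 active = activation above the mean of all tested compounds plus 3 SD, cut at about 21% in these data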
Target sequence (P42574 whole entry D9A/D28A/D175A): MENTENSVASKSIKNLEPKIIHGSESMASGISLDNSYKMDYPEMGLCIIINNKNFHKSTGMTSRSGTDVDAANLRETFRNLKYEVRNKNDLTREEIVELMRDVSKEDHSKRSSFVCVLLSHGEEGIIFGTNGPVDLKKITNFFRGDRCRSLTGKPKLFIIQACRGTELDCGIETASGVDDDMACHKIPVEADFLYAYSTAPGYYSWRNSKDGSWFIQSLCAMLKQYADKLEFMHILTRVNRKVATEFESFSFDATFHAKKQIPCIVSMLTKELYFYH
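Test system: Procaspase-3 D3A mutant; medium: Zinc-free HEPES/NaCl buffer with 0.01% Triton X-100 at pH 7.4; reagent: DEVD-pNA substrate; doses: one concentration, 8.5 µM nominal, 0.8% DMSO; times: 1 h preincubation plus 2 h reaction at 25 °C; signal: Epi-absorbance at 405 nm of released p-nitroaniline, 0 and 120 min; replicates: singlicate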
VIM-2 inhibitor = VIM-2 metallo-beta-lactamase inhibitors, primary screen, biochemical, epi-absorbance readout, Pseudomonas aeruginosa enzyme; purified VIM-2, nitrocefin hydrolysis, epi-absorbance fluorescence; inhibition, % at 5.6 µM; hit rate 0.89% among 290,000;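 active = inhibition above the mean of all tested compounds plus 3 SD, cutoff set per screening run, cut at about 7.5% in these data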;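 note: red hydrolysis product quenches plate fluorescence so inhibitors raise well fluorescence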
IMP-1 inh-1 = IMP-1 metallo-beta-lactamase inhibitors, primary screen, biochemical, epi-absorbance readout, Pseudomonas aeruginosa enzyme | metallo-beta-lactamase IMP-1 (Pseudomonas aeruginosa) | purified IMP-1, nitrocefin hydrolysis, epi-absorbance fluorescence | inhibition, % at 5.6 µM | hit rate 0.45% among 290,000;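 active = inhibition above the mean plus 3 SD of all compounds in the same screening run, cut at about 4.5% in these data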
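Assay system: purified recombinant IMP-1 beta-lactamase. Input: IMP-1 0.2 nM before substrate addition. Buffer or medium: Zinc- and detergent-supplemented HEPES buffer, pH 7.1. Schedule: 25 °C, 15 min preincubation, 25 min reaction. Signal: Epi-absorbance fluorescence, 480 nm excitation, 530 nm emission. Evaluation: percent inhibition from optical density relative to buffer-blank wells.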
PolyA inh = polyadenylation inhibitors in yeast reporter cells, primary screen, luminescence, S. cerevisiae. AID 1875, 2009. hit rate 0.02% among 300,000. S. cerevisiae SKY197-pL101 polyadenylation reporter, beta-gal luminescence; efflux-impaired pdr1/pdr3 knockout yeast; score 100 = 6 SD above DMSO. activity score, % at 12 µM;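 active = lowest replicate activity score at least 50, where 100 means six control SD above control mean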;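 note: yeast exposed to compound for 9 h at 30 °C; higher score means more reporter readthrough which indicates perturbed polyadenylation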
Neddyl block = inhibitors of cullin neddylation, primary screen, biochemical, TR-FRET, uHTS, NAE and Ubc12 | calls only at 25 µM | hit rate 0.58% among 360,000 | AID 651699, 2012; in the data active = inhibition above about 36%
IMP-1 inh-2 = IMP-1 metallo-beta-lactamase inhibitors, confirmation, selectivity assay for selective VIM-2 inhibitor project, biochemical, epi-absorbance readout, triplicate; purified IMP-1, nitrocefin hydrolysis, epi-absorbance fluorescence; inhibition, % at 5.6 µM; 1,300 tested, under 10 active; shares compounds with VIM-2 inhibitor; call rule not given here
VIM-2 FRET inh = VIM-2 inhibitors in FRET format, confirmation, artefact control for selective VIM-2 inhibitor project, biochemical, epi-absorbance artifact exclusion. shares compounds with VIM-2 inhibitor. purified VIM-2, CCF2 FRET substrate hydrolysis. inhibition, % at 5.6 µM. hit rate 23% among 1,300. AID 1857, 2009;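 active = inhibition above the mean of all tested compounds plus 3 SD, cut at about 19% in these data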
TEM-1 inh = TEM-1 serine beta-lactamase inhibitors, counter-screen for VIM-2 inhibitor project, biochemical, epi-absorbance, HTS; inhibition, % at 5.6 µM; hit rate 3% among 1,300; Purified TEM-1, nitrocefin hydrolysis, epi-absorbance fluorescence; shares compounds with VIM-2 inhibitor;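 active = inhibition above that campaign's mean inhibition plus 3 SD, cut at about 0.46% in these data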
Target sequence (P62593 whole entry, looked up): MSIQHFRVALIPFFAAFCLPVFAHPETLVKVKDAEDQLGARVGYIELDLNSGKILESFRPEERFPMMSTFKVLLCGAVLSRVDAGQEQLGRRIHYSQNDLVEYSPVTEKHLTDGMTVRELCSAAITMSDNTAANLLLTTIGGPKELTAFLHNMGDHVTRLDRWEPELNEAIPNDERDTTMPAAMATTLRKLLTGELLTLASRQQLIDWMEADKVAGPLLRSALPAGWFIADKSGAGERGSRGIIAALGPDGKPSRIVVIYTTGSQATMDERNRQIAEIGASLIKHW
VIM-2 inh conf = VIM-2 metallo-beta-lactamase inhibitors, confirmation, biochemical, epi-absorbance, hits shared with IMP-1 screen; inhibition, % at 5.6 µM; purified VIM-2, nitrocefin hydrolysis; AID 2187, 2009; hit rate 96% among 1,300; shares compounds with VIM-2 inhibitor;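 active = inhibition of the VIM-2 beta-lactamase enzyme above about 11% from the earlier first-round screen, limit read from the data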
Large screens that a line does not name were inactive (follow-up assays come after a bar, where shown). Sampled rows, rich in hits. Any-hit rate of the full collection: about 1.7%.

O=C(N/N=C/c1ccc(F)cc1)c1c(O)c2ccccc2[nH]c1=O	PolyA inh 60
O=C(O)C(c1ccccc1)N1C(=O)/C(=C\c2ccc(O)c(O)c2)SC1=S (stereo unspecified)	VIM-2 inhibitor 31 | IMP-1 inh-2 inactive | VIM-2 FRET inh 50 | TEM-1 inh inactive | VIM-2 inh conf 31
CN(c1ccc(C(=O)N2CCN(c3ccc(F)cc3)CC2)cc1)S(C)(=O)=O	none
CCN(CC)CCNC(=O)c1cn(CC)c2cc(N3CCN(C)CC3)c(F)cc2c1=O	VIM-2 inhibitor 12, Neddyl block active | IMP-1 inh-2 inactive | VIM-2 FRET inh inactive | TEM-1 inh inactive | VIM-2 inh conf 27
Cc1ccc(CNC(C)c2ccccc2)cc1 (stereo unspecified)	none
CC(C)c1cc(NCCCN2CCOCC2)n2c(nc3ccccc32)c1C#N	none (not shown: Neddyl block)
S=c1[nH]nc(-c2ccn[nH]2)n1-c1ccccc1Cl	VIM-2 inhibitor 17 | IMP-1 inh-2 inactive | VIM-2 FRET inh 34 | TEM-1 inh inactive | VIM-2 inh conf 22
N#CCCN(C(=O)COC(=O)c1ccc2c(=O)n3c(nc2c1)CCC3)c1ccccc1	none
COc1cccc(/C=C2/Sc3ccc(C(=O)NCCCN4CCCC4)cc3NC2=O)c1	VIM-2 inhibitor 16.1 | IMP-1 inh-2 inactive | VIM-2 FRET inh 43.1 | TEM-1 inh inactive | VIM-2 inh conf 28.4
CCCN(CCC)C(=O)c1cc2c(=O)n3cccc(C)c3nc2s1	VIM-2 inhibitor 12.5 (not shown: Neddyl block) | IMP-1 inh-2 inactive | VIM-2 FRET inh inactive | TEM-1 inh inactive | VIM-2 inh conf 17.4
Cc1cccn2c(=O)c3cc(C(=O)NCCCOC(C)C)sc3nc12	VIM-2 inhibitor 18.1 (not shown: Neddyl block) | IMP-1 inh-2 inactive | VIM-2 FRET inh inactive | TEM-1 inh inactive | VIM-2 inh conf 26.4
Cc1ccn(C(C)CC(=O)N2CCc3ccccc32)n1 (stereo unspecified)	none
Cc1ccc(OC(=O)N(C)C[C@@H]2OCc3cn(nn3)CCCC(=O)N([C@H](C)CO)C[C@H]2C)cc1	none (no result: procasp7 counter, procasp3 activ, VIM-2 inhibitor, IMP-1 inh-1, PolyA inh)
CN(Cc1ccco1)S(=O)(=O)c1nnc(NC(=O)c2cccc(Cl)c2)s1	none
Cc1cccn2c(=O)c3cc(C(=O)NC4CCCC4)sc3nc12	VIM-2 inhibitor 17, Neddyl block active | IMP-1 inh-2 inactive | VIM-2 FRET inh inactive | TEM-1 inh inactive | VIM-2 inh conf 15
CCSS(=O)(=O)c1cccc2cccnc12	VIM-2 inhibitor 23 | IMP-1 inh-2 inactive | VIM-2 FRET inh inactive | TEM-1 inh inactive | VIM-2 inh conf 29
Cc1nn2c(-c3ccc(F)cc3)ccnc2c1Cl	VIM-2 inhibitor 59 | IMP-1 inh-2 inactive | VIM-2 FRET inh inactive | TEM-1 inh inactive | VIM-2 inh conf 70
Cn1nc(-c2ccc(N3CCN(CCO)CC3)c([N+](=O)[O-])c2)c2ccccc2c1=O	VIM-2 inhibitor 82 | IMP-1 inh-2 inactive | VIM-2 FRET inh inactive | TEM-1 inh inactive | VIM-2 inh conf 89
Cc1ccc(Cn2nnc3c(=O)[nH]c(C4CCN(S(=O)(=O)c5ccc(F)cc5)CC4)nc32)cc1	IMP-1 inh-1 18
CC(=O)c1cccc(Nc2nc3ccccc3n3cnnc23)c1	VIM-2 inhibitor 14 | IMP-1 inh-2 inactive | VIM-2 FRET inh inactive | TEM-1 inh inactive | VIM-2 inh conf 25
Cc1cc(OCC(=O)NCCCN2CCOCC2)c2c(C)c(C)c(=O)oc2c1	VIM-2 inhibitor 26 (not shown: Neddyl block) | IMP-1 inh-2 inactive | VIM-2 FRET inh inactive | TEM-1 inh inactive | VIM-2 inh conf 36
CN(C)c1ccc(C=NCC2(O)CCOC(C)(C)C2)cc1 (stereo unspecified)	none
c1ccc2nc3c(nc2c1)c1ccccc1n3CCN1CCOCC1	VIM-2 inhibitor 12.4 | IMP-1 inh-2 inactive | VIM-2 FRET inh inactive | TEM-1 inh inactive | VIM-2 inh conf 18.3
CN(C)CCNc1ccc(-c2nn(C)c(=O)c3ccccc23)cc1[N+](=O)[O-]	VIM-2 inhibitor 79 | IMP-1 inh-2 inactive | VIM-2 FRET inh inactive | TEM-1 inh inactive | VIM-2 inh conf 83
N=c1c(C(=O)NC2CCCCC2)cc2c(=O)n3ccccc3nc2n1Cc1ccc(F)cc1	VIM-2 inhibitor 9.9 (not shown: Neddyl block)
C=CCn1c(SCC(=O)N2CCOCC2)nc2c([nH]c3ccccc32)c1=O	none
CC1(C)Cc2nc3sc(C(=O)NCCCO)c(N)c3cc2CO1	none
Oc1ccc(Cl)cc1CNc1cnc2ccccc2c1	none
Cc1ccc(-c2csc(NC(CO)c3nc4ccccc4n3CCOCCO)n2)cc1 (stereo unspecified)	none (no result: VIM-2 inhibitor, IMP-1 inh-1)
Cc1cccn2c(=O)c3cc(C(=O)NCC(C)C)sc3nc12	VIM-2 inhibitor 14.3 (not shown: Neddyl block) | IMP-1 inh-2 inactive | VIM-2 FRET inh inactive | TEM-1 inh inactive | VIM-2 inh conf 23.0
O=[N+]([O-])c1ccccc1/C=N/n1c(C(F)(F)F)n[nH]c1=S	VIM-2 inhibitor 14 | IMP-1 inh-2 inactive | VIM-2 FRET inh 55 | TEM-1 inh inactive | VIM-2 inh conf 36
O=C(N/N=C/c1ccc2cccc(OCc3ccccc3)c2n1)c1ccc(Br)cc1	none
CN(CCO)c1ccc(-c2nn(C)c(=O)c3ccccc23)cc1[N+](=O)[O-]	VIM-2 inhibitor 17 | IMP-1 inh-2 inactive | VIM-2 FRET inh inactive | TEM-1 inh inactive | VIM-2 inh conf 41
CC(=O)NCCn1c(SCC(=O)OCc2ccccc2)nc2ccccc2c1=O	none
Cc1cccc(C(=O)Nc2ccnc(-c3ccncc3)n2)c1	none
COc1ccc2[nH]c(=O)c3c(c2c1)OC(C)(C)C=C3	IMP-1 inh-1 39.2
O=C(CCCN1C(=O)c2cccc3cccc(c23)C1=O)NCc1ccco1	none
